Published values from different studies.
Compare with care: the assays were run in different laboratories.
Cell line: MCF7
Observed: cell growth or viability

| SMILES | assay | conditions | IC50 [µM] |
| --- | --- | --- | --- |
| CC(=O)OC[C@H]1O[C@@H]([S-])[C@H](OC(C)=O)[C@@H](OC(C)=O)[C@@H]1OC(C)=O.CCP(CC)CC.[Au+] | resazurin | – | 5.2 |
| O=C(NC(=S)NCc1ccc(CNC(=S)NC(=O)c2ccc3ccccc3c2)cc1)c1ccc2ccccc2c1 | – | 48 h | 1.19 |
| Oc1ncnc2cc(Nc3nc(-c4ccc(C(F)(F)F)cc4)cs3)ccc12 | MTT | – | 2.86 |
| CSc1nc(/N=C/c2ccc(O)cc2)n(-c2ccc(C(=O)O)cc2)n1 | MTT | – | 34.8 |
| Cc1ccc2nc(-c3c(F)cccc3Cl)[nH]c2c1 | MTT | 48 h | > 100 |
| O=S(=O)(NN=Cc1cn(CCN2CCOCC2)c2ccccc12)c1ccccc1 | MTT | 48 h | 73.2 |
| CS(=O)(=O)c1ccc(-n2cc(C=N/N=c3\[nH]c(-c4ccc(Br)cc4)cs3)c(-c3ccc([N+](=O)[O-])cc3)n2)cc1 | MTT | 48 h | 19.9 |
| COc1cc2ncnc(Nc3ccc(F)c(Cl)c3)c2cc1NC(=O)N/N=C/CN1CCOCC1 | MTT | 72 h | 7.43 |
| COc1cccc(-c2nc3ccc(C)cc3[nH]2)c1 | MTT | 48 h | 50.6 |
| CCCCc1ccc2[nH]c(NC(=O)OC)nc2c1 | CCK-8 | 72 h | 0.0996 |
| O=C(CCl)Nc1ccc2c(Nc3cccc(C(F)(F)F)c3)ncnc2c1 | MTT | 24 h | 7.78 |
| F[B-](F)(F)F.[Fe+3].c1cc[cH-]c1.c1cc[cH-]c1 | MTT | – | 150 |
| COc1cccc2c3c(c[n+](C)c12)sc1cccc(F)c13 | MTT | 72 h | 3 |
| c1ccc2[nH]c(-c3ccncc3)nc2c1 | MTT | 48 h | > 100 |
| c1cnc2c(c1)ccc1cccnc12 | MTT | 48 h | > 50 |
| O=[N+]([O-])c1ccc(-c2nc3ccccc3[nH]2)cc1 | MTT | 48 h | 27.2 |
| CC(C)(C)c1ccc(S(=O)(=O)NN=Cc2cn(CCN3CCOCC3)c3ccccc23)cc1 | MTT | 48 h | 67.8 |
| Cc1ccc2nc(-c3ccc([N+](=O)[O-])cc3)n(Cc3ccccc3Cl)c2c1 | MTT | – | 20.2 |
| CCN(CC)CCCn1cccc1/C=N/NC(=O)Nc1cc2c(Nc3ccc(F)c(Cl)c3)ncnc2cc1OC | MTT | 72 h | 2.43 |
| COc1ccc(Nc2nc(-n3nc(C)cc3C)nc(-n3nc(C)cc3C)n2)cc1 | MTT | 72 h | 12 |
| CSc1nc(/N=C/c2cc([N+](=O)[O-])ccc2O)n(-c2ccc(C(=O)O)cc2)n1 | MTT | – | 20 |
| Nc1ncnc2c1ncn2[C@@H]1O[C@H](CO)[C@@H](O)[C@H]1O | WST-1 | 48 h | 48.3 |
| O=C1Nc2c(C(F)(F)F)cccc2[C@@]1(c1ccc(O)cc1)N1CCC(F)(F)C1 | resazurin | 72 h | 0.022 |
| CCN(CC)CCCn1cccc1/C=N/NC(=O)Nc1cc2c(Nc3ccc(F)c(Cl)c3)ncnc2cc1O[C@H]1CCOC1 | MTT | 72 h | 2.49 |
| Fc1ccc(-c2nc3ccccc3n2Cc2ccccc2)cc1 | MTT | – | 31.5 |
